Compound activity as filed in PubChem.
CHOP inh = blocks CHOP induction under ER stress. CHO-K1 CHOP-promoter luciferase, tunicamycin-induced, 15-18 h. inhibition, % at 10 µM. hit rate 3.8% among 220,000. AID 2732;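 active = compounds that reduced the stress-induced luciferase reporter signal by more than about 70% of percent inhibition, limit read from the data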;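 note: 0% = tunicamycin plus vehicle and 100% = wells without tunicamycin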
PvdQ acylase = P. aeruginosa PvdQ acylase inhibition; inhibition, % at 10 µM; hit rate 0.063% among 340,000; purified PvdQ acylase, fluorescence plate reader; in the data active = inhibition above about 30%, passing the limit was not always enough;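 note: 0% = vehicle neutral wells and 100% = reference inhibitor wells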
UPR CHOP act = apoptotic UPR (CHOP) activation. CHO-CHOP luciferase reporter, luminescence; percent of tunicamycin response over DMSO baseline. activation, % at 10 µM. hit rate 0.34% among 330,000. AID 449763;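 active = at 10 µM dose, activation of 40% or more, normalized to positive control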;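 note: 100% = tunicamycin at 10 µg/mL and 0% = DMSO alone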
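Assay system: CHO cells with stable CHOP pathway luciferase reporter; Buffer or medium: F12 plus 10% serum; Times: 16-18 h cell attachment, then 6 h compound exposure, 37 °C; Signal: luciferase luminescence; Read-out basis: percent activation relative to tunicamycin control; Control set: tunicamycin high control, DMSO low control.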
XBP1 UPR activ = activators of adaptive arm of unfolded protein response (XBP1). activation, % at 20 µM. CHO-XBP1 luciferase reporter, IRE1-XBP1 UPR activation, luminescence; percent of tunicamycin response, DMSO as zero. AID 463104. hit rate 0.33% among 330,000;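 active = versus positive control, 20 µM dose yields 30% or more activation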;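 note: 100% = tunicamycin at 10 µg/mL and 0% = DMSO only wells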
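Assay system: CHO-XBP1 luciferase reporter cells; Schedule: 6 h treatment, 37 °C; Detection: glow luminescence from Steady-Glo reagent; Benchmarks: high control tunicamycin 10 µg/mL final, low control DMSO vehicle only.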
Numbers without * were called inactive; / = no result shown. The entries come from a sample that favours hits as a whole.

SMILES | CHOP inh | PvdQ acylase | UPR CHOP act | XBP1 UPR activ
CCCn1cc(CN2CCC(n3nccc3NC(=O)C(OC)c3ccccc3)CC2)c(C)n1 (stereo not given) | / | 7 | -1 | -2
O=C(NC1(C(F)(F)F)OCCO1)c1ccc(F)cc1 | -3 | -14 | -2 | 1
Cc1cc(NC(=O)c2cc([N+](=O)[O-])ccc2Cl)no1 | -10 | 88* | 0 | 0
COc1ccc(C2=NN(C(=O)CCC(=O)O)C(c3ccccc3OC)C2)cc1 (stereo not given) | / | -3 | 1 | 1
C(=C\c1ccc2ccccc2n1)/c1ccccc1 | 71* | 3 | -5 | -8
CCOC(=O)C1=C(C)NC(C)=C(C(=O)OCC)C1C(=O)OCC(=O)N(C)Cc1ccccc1 | / | 4 | 0 | -3
COc1ccccc1-n1c(CNC(=O)c2ccco2)n[nH]c1=S | / | -6 | 0 | -2
CCOC(=O)CCc1c(C)nc(SCCN2CCCC2)c(C#N)c1C | 32 | -16 | -1 | -2
c1ccc(OCCOCCN2CCN(C(c3ccccc3)c3ccccc3)CC2)cc1 | 73* | 3 | 2 | 2
Cc1oc2ccc(O)cc2c1C(=O)c1ccc(Cl)cc1 | 71* | 4 | 6 | 6
O=C(CSC1=NNC(c2ccccn2)S1)Nc1ccc(C(F)(F)F)cc1 (stereo not given) | 73* | -7 | 29 | 7
CCOc1ccccc1Nc1ncnc2ccc(Br)cc12 | / | -10 | 0 | 7
COc1ccc(-c2cc(C(=O)Nc3ccc(Cl)cc3Cl)c3ccccc3n2)cc1OC | 54 | -4 | 4 | -3
CC1CCN(S(=O)(=O)c2ccc3c(c2)oc(=O)n3CC(=O)NCc2ccc3c(c2)OCO3)CC1 | 83* | 6 | 2 | -4
COc1ccc(Nc2nc(Cl)nc(N3CCN(c4ccc(OC)cc4)CC3)n2)cc1 | 93* | / | 2 | -3
O=[n+]1c2c(n([O-])c3ccccc31)CCCC2 | 43 | 1 | 2 | 2
Cc1ccc(C(=O)c2cc(C)sc2NC(=O)CN2CCN(C(=O)c3ccco3)CC2)cc1 | 82* | -2 | 3 | 6
OC(CNCc1ccccc1C(F)(F)F)C(F)(F)F (stereo not given) | -11 | 0 | 0 | -1
Cc1c(-c2ccccc2)nc2ccccc2c1C(=O)NCc1cccs1 | 14 | -2 | 1 | -1
Cc1noc(C)c1-c1nnc(-c2ccc(C(F)(F)F)cc2)o1 | 4 | 7 | 4 | 2
CN(C)/C=C/C(=O)c1ccc(Br)s1 | 0 | -13 | 4 | -3
COc1ccc(S(=O)(=O)N2CCOC23CCN(S(=O)(=O)c2ccc(C)cc2)CC3)cc1 | / | 6 | -1 | -3
CC1CCN(S(=O)(=O)c2ccc(NC(=O)Cn3nnc(-c4ccccc4)n3)cc2)CC1 | 35 | -6 | 0 | 2
CC1CC(=O)c2c(cc3c(-c4c(O)cc(O)c5c(O)c6c(cc45)OC(C)CC6=O)c(O)cc(O)c3c2O)O1 (stereo not given) | 82* | -7 | 10 | 14
COc1cccc(N2CCN(C3CC(=O)N(c4ccc(F)c(Cl)c4)C3=O)CC2)c1 (stereo not given) | 71* | -10 | -2 | -1
SMILES | CHOP inh | PvdQ acylase | UPR CHOP act | XBP1 UPR activ
CC(C)Cn1c(=O)c(C(=O)N/N=C/c2cccc(F)c2)c(O)c2ccccc21 | 82* | 7 | 2 | 3
COc1cc2nc(SCc3ccc(F)cc3)n(Cc3cccs3)c(=N)c2cc1OC | 0 | -19 | 0 | -2
CC1CCN(S(=O)(=O)N2CCC(C(=O)NCc3cccnc3)CC2)CC1 | -7 | -8 | -1 | 0
CCN1C(=O)CC(N2CCC(C(=O)OC)CC2)C1=O (stereo not given) | -14 | -13 | 2 | -1
CN1CCC(=C2c3ccccc3C(O)c3ccccc32)CC1 (stereo not given) | -10 | 6 | -1 | -1
CC(C)CN1CCN(C2CCN(C(C)C)CC2)C(CCO)C1 (stereo not given) | -2 | / | / | /
COC(=O)N/N=C/c1cn(Cc2ccc(Cl)cc2Cl)c2ccccc12 | 80* | -4 | 0 | -1
CCOC(=O)c1cc2sccc2n1Cc1ccccc1 | 80* | 10 | -1 | 0
COc1cccc(NC(=O)CSCc2cc(=O)n3nc(C4CC4)sc3n2)c1 | / | 12 | 5 | -4
CCOC(=O)C(C(=O)Nc1nc2ccccc2s1)C1CCCCC1 (stereo not given) | 74* | -12 | 1 | 0
OC(CCN1CCOCC1)(c1ccc(Cl)cc1)C1CCCCC1 (stereo not given) | 80* | -15 | -1 | -1
